From ChEMBL document CHEMBL4513216, “Probing the Open Global Health Chemical Diversity Library for Multistage-Active Starting Points for Next-Generation Antimalarials” (ACS Infect Dis, 2020)

Experiment: Toxicity liver stage against HepG2, at 10uM
Type: cell-based
Design: test concentration 10 uM, cell line HepG2-A16-CD81EGFP
Details: human, HepG2-A16-CD81EGFP cells; read-out: INHIBITION
Procedure, shortened: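 Uninfected HepG2-A16-CD81EGFP cells, 3 × 10^3 per well, 1536-well, plated on prespotted compound at 10 μM final, parasite-free screening media added to match infected plates; puromycin 10 μM positive, DMSO 0.5% negative; run in parallel with 48 h PbLuc assay at 37 °C, 5% CO2; viability by CellTiter-Glo luminescence, normalized to controls.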

SMILES | cytotoxicity at 10 µM
c1cc(CNCc2ccc(Cn3cncn3)cc2)c2c(c1)OCCO2 | 0.585%
Cc1ccc(OC2CCN(S(=O)(=O)N(C)C)CC2)nc1 | 7.68%
CCn1nc(C)c(CCn2ccnc2-c2cc3n(n2)CCCNC3)c1C | -2.1%
COCCS(=O)(=O)NC(=O)c1nnn(-c2ccc(F)cc2)c1C1CC1 | 0.188%
Cc1ncoc1C(=O)N1C[C@@H]2CN(CC3CC3)CCO[C@@H]2C1 | 9.23%
CCCn1cc(NC(=O)c2ccc(S(C)(=O)=O)cc2)ccc1=O | -13.1%
CS(=O)(=O)NCCC(=O)Nc1cnn(-c2ccccc2Cl)c1 | -0.0414%
CN(C)S(=O)(=O)N1CCN(c2ccnc(N3CCCCC3)n2)CC1 | -1.48%
CN(C)C(=O)COC[C@@H]1CC[C@H]2[C@H](CCN2c2ncccn2)O1 | 15.6%
CC(C)n1ncc2c1NC(=O)CC21C(=O)Nc2c(Br)cc(Cl)cc21 (stereo not drawn) | 5.99%
O=C(c1cnc(Nc2ccccc2)nc1)N1CCS(=O)(=O)CC1 | -1.01%
CC(C)c1nc(C(=O)N(C)c2ccc(Br)cn2)cs1 | 7.84%
Cc1ccc(N2CCCN(C(=O)CC3CCCO3)CC2)nn1 (stereo not drawn) | -3.68%
COc1ccccc1NC(=O)CC(C)NCc1scnc1C (stereo not drawn) | 0.686%
Cc1cccc(CN2C[C@@H]3CN(C(=O)c4ccsc4)C[C@@H]3C2=O)n1 | 5.86%
c1ccc(CO[C@H]2CC[C@H]3[C@H]2OCCN3CCN2CCCCC2)nc1 | -7.16%
Cc1ccc(CN2CC(C(=O)Nc3ccccc3)C3(CCOCC3)C2)o1 (stereo not drawn) | 0.927%
CS(=O)(=O)NCCc1cccc2cccnc12 | 18.3%
Cn1cc(CN2CCCn3cnc(COCC4CC4)c3C2)cn1 | -6.66%
CCc1nc2c(c(NCc3nc(-c4cccnc4)no3)n1)CCNCC2 | 5.85%
c1ccc(-c2nc(CN3CCCC3Cn3cncn3)co2)cc1 (stereo not drawn) | -1.99%
CC(C)n1ccnc1C1CCCN(c2ncccc2C(N)=O)C1 (stereo not drawn) | -9.53%

SMILES | cytotoxicity at 10 µM
Cc1nonc1CNC(=O)C(C)Oc1cccc(F)c1 (stereo not drawn) | 1.22%
Cc1cc(CN2CCN(C(=O)c3sccc3C(C)C)CC2)no1 | -0.962%
CNC(=O)[C@@H](c1ccccc1OC)N1CCC[C@H]1C(=O)NC(C)(C)C | -6.67%
COCCNC(=O)c1cc2c(s1)CCN2S(C)(=O)=O | -5.05%
CN1CCN(c2ccc(NS(=O)(=O)c3ccc(Br)s3)cc2C(=O)O)CC1 | -4.5%
Cc1cnc(NCC(C)(C)N2CCOCC2)nc1 | 5.68%
CCc1nc(CN2CCCN(C(=O)C(C)COC)CC2)cs1 (stereo not drawn) | -0.884%
O=S(=O)(NC[C@H]1C[C@@H]2CCN1C[C@@H]2CN1CCOCC1)c1ccccc1 | 1.82%
NC(=O)c1nc(COc2ccc3c(c2)OCO3)no1 | 8.55%
Cc1cnn(CCNC(C)c2nnc(-c3ccccc3)o2)c1 (stereo not drawn) | -2.4%
Cn1nc(-c2cccs2)cc1[C@H]1CN2CC[C@H]1C[C@@H]2CN | 5.88%
Cc1nc(CN2C[C@@H]3CN(C(=O)Cc4ccccn4)C[C@@H]3C2)cs1 | -106%
COc1ccc(-n2cc3nc(N)[nH]cc-3c2=O)cc1 | 6.25%
CN(CCO)CC1COCCN1C(=O)C1(c2cccs2)CCCC1 (stereo not drawn) | -9.06%
NC(=O)c1cc2c(nc1-c1ccc3c(c1)OCCO3)CCC2 | -1.88%
Cc1nccc(N2CCC(=O)N(Cc3ccc(F)cc3)C(C(C)C)C2)n1 (stereo not drawn) | -0.449%
CCCc1noc(CN2CCOCC2C)n1 (stereo not drawn) | 6.3%
O=C(CCN1CCC(c2cc3ccccc3[nH]2)CC1)N1CCOCC1 | -3.81%
O=C(c1cnc(-c2cccs2)s1)N1CCCC(n2ccnc2)C1 (stereo not drawn) | -12.8%
COC(=O)c1sc(C(F)(F)F)cc1OC | 4.69%
Cc1cn2nc(N(C)C3CCCN(c4cccnn4)C3)sc2n1 (stereo not drawn) | 4.29%
CN(C)S(=O)(=O)N1CCCC(c2cccc(Cc3ccc(Cl)cc3)n2)C1 (stereo not drawn) | 56%

SMILES | cytotoxicity at 10 µM
CCN(CC)C(=O)[C@@H]1C[C@H](N)CN1c1nnc(-c2ccccc2)s1 | -51.7%
Cc1nc(C2CCCN2CCS(C)(=O)=O)no1 (stereo not drawn) | -5.07%
CC(C)SCc1cccc(NC(=O)NC(C)c2nc[nH]n2)c1 (stereo not drawn) | -45.2%
Cc1cnc(CN2CCOC(CN(C)c3cccnn3)C2)cn1 (stereo not drawn) | 3.64%
Cc1nnc(SCC(=O)N2CCc3[nH]nc(C4CCC4)c3C2)o1 | -7.09%
CC(C)(C)C(=O)N1CCC2(CC1)CC(Oc1ccccc1)CO2 (stereo not drawn) | 4.12%
CS(=O)(=O)CCNC(=O)Nc1ccc(Cl)cc1-n1cccc1 | 48.2%
CCCN(CC(=O)OC)S(=O)(=O)c1cnc2c(c1)c(C)nn2C | -2.61%
CN(C)c1ccc(C(=O)N2CCCC(n3cccn3)C2)nn1 (stereo not drawn) | -4.43%
CC(C)N1CCc2c(c(COc3cccnc3)nn2CC2CC2)C1 | 6.49%
O=C(c1ccccc1O)N1CCN(C(=O)C2CCC2)CC1 | 2.42%
Cc1occc1-c1nc(NC2CCCC2)ncc1-c1ccccn1 | -20.9%
Nc1nc(N)c2c(n1)OC1(CCN(C(=O)CC3CCNCC3)CC1)C2 | 5.41%
Cc1ncncc1C(=O)N1CCCC(n2ccnc2C)C1 (stereo not drawn) | -2.17%
Cc1nc2c(c(=O)n1C)CN(C(=O)C1CCCN(C3CCCC3)C1)C2 (stereo not drawn) | -8.67%
CS(=O)(=O)CCC(=O)NC1CC(c2ccccc2Cl)C1 (stereo not drawn) | -4.19%
CN(C)Cc1cc(=O)n2c(n1)CN(C(=O)c1ccc[nH]1)CCC2 | -123%
CC(C)c1nc(CN(CC(N)=O)C(C)C)cs1 | -14.4%
CN(Cc1ccco1)C(=O)CN1CCCCC1Cn1cncn1 (stereo not drawn) | 3.61%
Cn1ccc2cc(CC3COCCN(C(=O)c4cccnc4)C3)ccc21 (stereo not drawn) | 7.24%
CC1COCCN1Cc1nc(-c2cccc(C(F)(F)F)c2)no1 (stereo not drawn) | -13.9%
CC(=O)OCc1ccc(CN2CCCCCC2c2cc(C)no2)o1 (stereo not drawn) | -13.1%

SMILES | cytotoxicity at 10 µM
O=C([C@@H]1CSCN1)N1CCC2(CC1)CNCc1ccccc12 | -2.08%
CCCN1CCC(CNC(=O)C2(c3cc(C)cc(C)c3)CCC2)C1 (stereo not drawn) | -0.185%
N#Cc1ccc(C(=O)N2C[C@@H](CN3CCCC3)C[C@H](CO)C2)cc1 | -2.86%
Cc1cc(F)ccc1NC(=O)NCC(C)N1CCOCC1 (stereo not drawn) | -4.1%
Cc1nc2c(C#N)cnn2c(C)c1CCC(=O)N(C)C(C)C(C)C (stereo not drawn) | -43.7%
COc1cccc(-n2nnc(C(=O)N3CCCC(C)C3)c2C)c1 (stereo not drawn) | -5.33%
CN(C)C1COC2(CCN(S(=O)(=O)c3ccc(F)cc3)CC2)C1 (stereo not drawn) | -129%
CN(C)CCOCc1ncn2c1CN(c1ncc(F)cn1)CCC2 | 15%
Cc1ccc(-c2nc(CNCC3CN(C)CCO3)cs2)o1 (stereo not drawn) | -9.16%
Cc1c(Cl)cccc1S(=O)(=O)NCc1cnc(N(C)C)n1C | -6.31%
CCc1ccc(CN2CCNC(C(=O)N3CCN(C)CC3)C2)nc1 (stereo not drawn) | 7.68%
Cc1noc([C@H]2C[C@H]3OCC[C@H]3N(Cc3cccs3)C2)n1 | -96.3%
CC1(Cc2ccccn2)NCCc2[nH]cnc21 (stereo not drawn) | -5.18%
COc1ccc(OC)c(C2SCC(=O)Nc3n[nH]cc32)c1 (stereo not drawn) | 12.8%
O=C(C1CCC1)N1C[C@H]2CC[C@@H](C1)N(S(=O)(=O)c1ccccc1)C2 | -10%
COCCNC(=O)CN1CCN(c2nc(C)cs2)C(C)C1 (stereo not drawn) | -4.03%
CCOc1nnc(CN2CCN(CCOC)C(CC)C2)s1 (stereo not drawn) | -5.73%
O=C(NCC(=O)N1CCC2(CC1)OCCO2)c1ccoc1 | -9.55%
CCc1ccc(C(=O)N2CC[C@H](Oc3cccnc3C)[C@@H](O)CC2)cc1 | 8.24%
CC(C)C(=O)N1CC[C@@H]2[C@H](CC1)N(Cc1cccnc1)CCS2(=O)=O | -7.77%
CC(C)S(=O)(=O)NCC1CCCN(C(=O)c2ccc(F)cc2)C1 (stereo not drawn) | 4.68%
Cc1cccc(CN2CCN(Cc3ccccc3)CC(O)C2)n1 (stereo not drawn) | -8.42%

SMILES | cytotoxicity at 10 µM
O=C(c1ccccc1)N1CC[C@H]2C[C@@H](c3nnc(C4CC4)o3)O[C@@H]2C1 | -99.2%
Cc1ncc(C(=O)NC2CCc3nccn3C2)c(C(C)C)n1 (stereo not drawn) | -2.31%
O=C(C1CC(=O)N(c2ccccc2)C1)N1CCC2(CC1)OCCO2 (stereo not drawn) | 1.87%
O=C(NCC1CC1)[C@H]1C[C@H]2OCC[C@H]2N(CCc2ccccc2)C1 | 3.86%
O=C(NCCC1CCCO1)c1ccccc1N1CCOCC1 (stereo not drawn) | -10.8%
CCS(=O)(=O)N1C[C@@H](OCc2ccccn2)[C@@H]2OCCC[C@@H]21 | -2.31%
Cc1nc(CN2CCN(C(=O)C(c3ccccc3C)N(C)C)CC2)no1 (stereo not drawn) | 1.06%
CC(C)c1nc(CCNC(=O)NCc2ccnc(N(C)C)c2)cs1 | -4.69%
CC(CC(=O)N1CCN(c2cnccn2)CC1)c1ccc(F)cc1 (stereo not drawn) | -48%
COc1ccc(CN(C)[C@@H]2CN(C(=O)c3ccnn3C)C[C@H]2O)cc1 | -13.5%
Cc1nn(C)cc1C(C)Nc1ncnc2sccc12 (stereo not drawn) | 14.1%
CCS(=O)(=O)N1CCc2cc(C(=O)N(C)C)c(NCC3CC3)nc2CC1 | 0.0623%
c1cnn(CCC2CCN(Cc3ccc4[nH]ccc4c3)CC2)c1 | -7.57%
COc1ccc(Cc2ncc3c(n2)CN(C(=O)C(C)(C)C)C3)cc1 | -1.1%
COc1ccc(NC(=O)CSC(F)(F)F)cn1 | -96.6%
CNc1nc2cn(C3CC(C)(C)NC(C)(C)C3)c(=O)c-2c[nH]1 | 12%
COc1cc(C(=O)O)ccc1OCC(=O)NC(C)c1ccc(F)cc1 (stereo not drawn) | -1.4%
CCC(CO)N(CC=C(C)C)Cc1ccsc1 (stereo not drawn) | 6.07%
Cn1c(CS(=O)(=O)Cc2cccc(Cl)c2)cc(=O)n(C)c1=O | 8.17%
c1ccc2oc(N3CCCCC3Cn3cncn3)nc2c1 (stereo not drawn) | -7.59%
